Data taken from publication PMC6225502 (Journal of Clinical Oncology, 2018).

What was measured:
[1] = pembrolizumab monotherapy reference data set; cited from earlier work
[2] = Plasma pharmacokinetics of epacadostat; assay type: in vivo, human
[3] = patients with advanced cancers; cited from earlier work
[4] = assay type: in vivo, human
Method in brief: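 Adults with advanced solid tumors took oral epacadostat 25, 50 or 100 mg twice daily with IV pembrolizumab 2 mg/kg every 3 weeks, or 300 mg twice daily with 200 mg every 3 weeks, in 3 + 3 + 3 escalation. Expansion cohorts of up to nine received 50, 100 or 300 mg with 200 mg. DLTs were protocol-specified AEs within the first 6 weeks. RP2D was set by expansion tolerability.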

[5] = system: IDO1; conditions: doses ≥ 100 mg twice per day; ref [1][6]; cited from earlier work
[6] = Safety and tolerability: treatment-related adverse events; assay type: in vivo, human
Method in brief: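 Patients receiving ≥1 dose of oral epacadostat twice daily plus IV pembrolizumab every 3 weeks were assessed on day 1 of every cycle, at end of treatment and during follow-up. Liver function tests were run weekly for the first 6 weeks. AEs were graded per CTCAE v4.0 and summarized descriptively.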

[7] = system: IDO1; experiment: Pharmacokinetic-based projected IDO1 inhibition; set-up: species or system human
[8] = epacadostat 100 mg twice per day + pembrolizumab
[9] = epacadostat 300 mg twice per day + pembrolizumab

Compound	Treatment-emergent antipembrolizumab antibody rate [1] [%]	Dose dependence of plasma exposures (AUC and Cmax) ([2]; 25 to 300 mg twice per day + pembrolizumab)	Time of maximum observed plasma concentration ([2]; across doses)	Tolerability of single-agent epacadostat [3]	DLTs observed ([4]; epacadostat 100 mg twice per day + pembrolizumab (15 patients))	Recommended phase II dose (RP2D) of epacadostat ([4]; plus pembrolizumab 200 mg every 3 weeks) [mg twice per day]	Inhibition of IDO1 activity and kynurenine levels [5]	Rate of AEs of special interest [6, 8] [%]	Rate of grade 3/4 TRAEs [6, 8] [%]	Rate of treatment-related dose interruptions [6, 8] [%]	Rate of treatment-related dose reductions [6, 8] [%]	Rate of AEs of special interest [6, 9] [%]	Rate of grade 3/4 TRAEs [6, 9] [%]	Rate of treatment-related dose interruptions [6, 9] [%]	Rate of treatment-related dose reductions [6, 9] [%]	Average concentrations at steady state relative to the IC50 associated with optimal target inhibition ([7]; all patients who received epacadostat ≥ 100 mg twice per day)	Patients who achieved a minimum IDO1 inhibition of ≥ 50% ([7]; epacadostat 100 mg twice per day)	Patients projected to have achieved ≥ 50% time-averaged IDO1 inhibition ([7]; epacadostat 100 mg twice per day or 300 mg twice per day)	Patients projected to have achieved ≥ 50% time-averaged IDO1 inhibition ([7]; steady state, all epacadostat doses) [%]
pembrolizumab	2.1																		
NS(=O)(=O)NCCNc1nonc1C(=NO)Nc1ccc(F)c(Br)c1 [Epacadostat]		increased in an approximately dose-proportional manner	approximately 2 hours	well tolerated	grade 3 AST increased/grade 2 ALT increased and grade 2 nervous system disorder occurred in one patient each	100	provide optimal inhibition of IDO1 activity and normalization of kynurenine levels	6	28	22	11	30	35	45	35	exceeded the IC50	the majority of patients	all patients	> 90
